# Screens deposited in PubChem BioAssay by several laboratories.
# In the library only some 1.7% were active in any assay of this set; here they are far more common.
# V-ATPase pH: regulators of yeast V-ATPase proton pumping, primary screen, pHLuorin cytosolic pH fluorescence; S. cerevisiae; response, % at 10 µM; actives 0.37% (n = 350,000); in the data active means response mostly above about 7.3%, no sharp cut-off; inactive means mostly below about 5.4%; further: actives read high
# SR-BI uptake up: activators of SR-BI mediated DiI-HDL uptake, primary screen, ldlA[mSR-BI] CHO cells, DiI fluorescence; actives 0.096% (n = 320,000); 3 h; 100 = double the neutral-control signal; activation, % at 12.5 µM;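 active means mean replicate activation of at least 60% and every replicate at or above 60%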
#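 Material: SR-BI-overexpressing, LDLR-lacking CHO cells; schedule: compound exposure 3 h, 37 °C; reagent: DiI-labelled HDL at 10 µg/mL final; technique: bottom-read fluorescence, 550/595 nm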
# NTR1 ag: agonists of human NTR1, primary screen, imaging, U2OS cells, beta-arrestin-GFP, high content; Neurotensin receptor type 1 (Homo sapiens), P30989; NTR1-U2OS beta-arrestin-GFP spot imaging, agonist mode; activation, % at 20 µM; actives 0.17% (n = 330,000);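 active means activation at or above 40% of the spot to cytoplasm intensity ratio, with at least 20 cells analyzed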
# CaV13 ICDI inh: Disruptors of the CACNA1D IQ motif to Ca2+-dependent inactivation inhibitor domain association, primary screening, Förster resonance energy transfer in intact living …; HEK cells, CFP/YFP FRET ICDI-IQ, plate reader, 10 min; percent FRET-ratio fall versus neutral wells; actives 0.098% (n = 340,000); AID 743397; inhibition, % at 12.3 µM;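 active means mean replicate inhibition of at least 30% and at least 1% of replicates passing that level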
# SR-BI DiI inh: inhibitors of SR-BI mediated HDL lipid uptake, primary screen, ldlA[mSR-BI] cells, fluorescence, single point; Scavenger receptor class B member 1 (Mus musculus), Q61009; ldlA[mSR-BI] CHO cells, DiI-HDL uptake fluorescence, 3 h; inhibition, % at 12.5 µM; actives 0.96% (n = 320,000); AID 488896, 2010;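 active means mean replicate inhibition of at least 70% and a set share of replicates each scoring 70 or more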
# Target sequence (Q61009 whole entry, looked up): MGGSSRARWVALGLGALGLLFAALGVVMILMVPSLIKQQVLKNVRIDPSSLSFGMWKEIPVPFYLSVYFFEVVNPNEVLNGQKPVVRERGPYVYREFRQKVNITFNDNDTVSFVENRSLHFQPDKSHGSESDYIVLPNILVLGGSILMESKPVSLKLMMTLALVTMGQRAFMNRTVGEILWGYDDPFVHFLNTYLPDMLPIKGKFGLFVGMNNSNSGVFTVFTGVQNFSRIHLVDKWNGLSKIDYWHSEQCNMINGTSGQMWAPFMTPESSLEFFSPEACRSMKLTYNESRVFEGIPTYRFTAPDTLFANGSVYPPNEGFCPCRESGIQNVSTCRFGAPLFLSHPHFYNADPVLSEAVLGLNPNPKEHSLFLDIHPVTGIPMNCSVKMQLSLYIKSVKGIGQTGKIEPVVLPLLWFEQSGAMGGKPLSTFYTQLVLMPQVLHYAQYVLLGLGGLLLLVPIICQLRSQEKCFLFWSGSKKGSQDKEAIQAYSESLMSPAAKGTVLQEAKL
# Vif imaging: HIV Vif self-association inhibitors, primary screen, imaging, HEK293T, single point. actives 0.35% (n = 340,000). HEK293T cells, Vif self-association by quenched fluorescence, 24 h. inhibition, % at 7.49 µM. AID 602346, 2012; in the data active means inhibition above about 50%, passing the limit was not always enough
# A number is an active result; – = inactive; ? = inconclusive; · = no result given; + = active, no number.
SMILES,V-ATPase pH,SR-BI uptake up,NTR1 ag,CaV13 ICDI inh,SR-BI DiI inh,Vif imaging
CCOC(CNC(=O)c1cc2c(=O)n(CC)c3ccccc3c2s1)OCC,–,–,–,–,82,·
Nc1nc(N)c(Br)c(Nc2ccc(Cl)c(Cl)c2)n1,–,–,·,–,–,–
COc1cc2sc3ccc(C#Cc4ccc(N)cc4)cc3c(=O)c2cc1OC,–,–,–,–,–,–
O=C(NCCc1ccccc1Cl)[C@@H]1CCCN1C(=O)[C@H](Cc1cccnc1)NC(=O)N1CCOCC1,·,·,·,–,·,·
CC(=O)c1sc(N/N=C\c2c(O)ccc3ccccc23)nc1C,–,–,–,–,97.1,–
Cc1cc(C)cc(NC(=O)CCc2nc3sc4c(c3c(=O)[nH]2)CCCC4)c1,–,–,–,–,–,151
Cc1cc2oc3ccc(NCCCN4CCOCC4)cc3c(=O)c2cc1C,–,–,–,–,–,–
O=S(=O)(c1ccc(Cl)nc1)N1CCCc2ccccc21,–,–,–,–,–,–
CCOC(=O)c1cc(-c2ccc(C#N)cc2)nc2c1c(C)nn2CCC#N,–,–,–,–,–,–
CCOc1ccc(NC(C)c2cc(Cl)ccc2O)cc1 (stereo not given),–,–,–,–,–,–
CCc1sc(C(=O)Nc2ccc3c(c2)OCO3)cc1C,–,–,–,–,–,–
O=C(Nc1nc2ccc(F)cc2s1)c1cccc(S(=O)(=O)N2CCc3ccccc32)c1,–,–,–,–,74,–
Cc1cc(/C=C2\C(=N)N3C(SCc4ccccc4)=NSC3=NC2=O)c(C)n1Cc1ccccc1,–,–,–,–,–,93.4
COc1ccc(NC(=O)c2sc3nc(-c4cccnc4)ccc3c2N)cc1,–,–,–,–,?,92
COc1ccc(NC(=O)CN(C)C(=O)c2cccc(S(=O)(=O)N3CCCc4ccccc43)c2)cc1,–,–,–,–,–,–
O=C(O)CCC1(CCC(=O)O)CCCC(CCC(=O)O)(CCC(=O)O)C1=O,–,60.8,·,–,–,–
O=C1C=C(c2ccccc2)C[C@@H](c2ccc(Cl)cc2)C1,–,–,–,–,–,–
Cc1ccccc1N(CC(=O)N/N=C/c1cc(Br)c(C)o1)S(C)(=O)=O,–,–,–,–,–,–
O=C(NNC(=O)c1ccccc1O)c1ccc(NS(=O)(=O)c2ccc(F)c(F)c2)cc1,–,–,–,–,85,–
COCCN(C(=O)Cc1cccs1)C(C(=O)NCc1ccc(OC)cc1)c1ccc(C)cc1 (stereo not given),–,–,–,–,–,111.6
CCCCc1nc2cc(C(=O)N(C)C3CCOCC3)ccc2o1,–,–,–,·,–,–
O=[N+]([O-])c1cc(-c2ccccc2)cc([N+](=O)[O-])c1O,–,–,·,–,–,–
CCOC(=O)c1c(C)[nH]c(C)c1S(=O)(=O)NCCc1ccco1,–,–,–,–,–,–
CCN(CC)CCNC(=O)c1sc2nc(-c3ccccc3)cn2c1C,–,–,–,48,–,·
COC(=O)COc1c(/C=C\c2nc(O)c([N+](=O)[O-])c(=O)[nH]2)cccc1OC,–,–,–,–,75,–
COc1cccc(NC(=O)c2cc(C(=O)Nc3cccc(OC)c3)n(C)n2)c1,–,–,–,·,78,–
COc1ccc(NS(=O)(=O)c2ccc(C)c(C(=O)NNC(=O)c3ccccc3O)c2)cc1,–,–,–,–,97,–
O=C(NCC(c1cccs1)N1CCOCC1)c1cc(-c2ccc(F)cc2)nc2ccccc12 (stereo not given),–,–,–,–,84,–
CCCc1nnc(NC(=O)CS(=O)(=O)c2ccc(C)cc2)s1,–,–,–,–,–,–
